ChEMBL document CHEMBL1144502, “Synthesis and biological evaluation of imidazo[1,2-a]pyridine derivatives as novel PI3 kinase p110alpha inhibitors” (Bioorg Med Chem, 2007)

Columns and labels:
[1] = molecular target: Phosphatidylinositol 4,5-bisphosphate 3-kinase catalytic subunit alpha isoform (Bos taurus, UniProt P32871); experiment: Inhibition of GST-tagged bovine PI3K p110-alpha by SPA
In short: (§1)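 Radiometric SPA. Enzyme and compound (in DMSO) in 20 mM Tris-HCl pH 7.4, 160 mM NaCl, 2 mM DTT, 30 mM MgCl2, 0.4 mM EDTA, 0.4 mM EGTA. Stopped with wheat germ agglutinin-coated SPA beads in PBS, then centrifuged. IC50 is the mean of at least two determinations.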

[2] = test system: A375 (human); experiment: Antiproliferative activity against human A375 cells after 46 hrs; details: A375, 46 h
[3] = test system: HeLa; experiment: Suppression of tumor growth in BALB/c nu/nu mouse implanted with human HeLa cells at 25 mg/kg, ip after 2 weeks relative to control; type: functional; details: route intraperitoneal
In short: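 HeLa xenografts in nude mice, five animals per group. Dosing began when tumours reached about 100 mm³. 25 mg/kg (as free base) given ip once daily for 2 weeks, suspended in 20% hydroxypropyl-β-cyclodextrin/saline; the vehicle group served as control. Tumour volume = 1/2 × (short diameter)² × (long diameter).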

[4] = molecular target: Phosphatidylinositol 4,5-bisphosphate 3-kinase catalytic subunit beta isoform (Homo sapiens, UniProt P42338); experiment: Inhibition of GST-tagged human PI3K p110-beta by SPA; in short: as §1
[5] = Half life in ip dosed mouse; type: ADME, organism-based; details: in vivo
In short: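 Mice dosed intraperitoneally. Plasma half-life determined by HPLC/MS/MS.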

[6] = molecular target: Phosphatidylinositol 4,5-bisphosphate 3-kinase catalytic subunit gamma isoform (Homo sapiens, UniProt P48736); experiment: Inhibition of His-tagged PI3K p110gamma by SPA; in short: as §1
[7] = molecular target: Phosphatidylinositol 4-phosphate 3-kinase C2 domain-containing subunit beta (Homo sapiens, UniProt O00750); experiment: Inhibition of Glu-tagged PI3K C2-beta by SPA
In short: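 SPA as for the class I isoforms, but the PI3K C2β buffer is 20 mM Tris-HCl pH 7.4, 160 mM NaCl, 2 mM DTT, 5 mM MgCl2, 15 mM CaCl2, 0.4 mM EDTA. Run 120 min at room temperature. Captured on WGA-coated SPA beads. IC50 is the mean of at least two determinations.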

[8] = test system: HeLa; experiment: Antiproliferative activity against human HeLa cells after 46 hrs; type: functional, cell-based
In short: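 Serum-induced proliferation. Compound (1 µL) spotted into wells, then 1×10^4 cells added. After 46 h incubation, Alamar Blue added; fluorescence read 2 h later at ex 544/em 590 nm.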

Sequence of Phosphatidylinositol 4,5-bisphosphate 3-kinase catalytic subunit alpha isoform (P32871 whole entry, canonical isoform): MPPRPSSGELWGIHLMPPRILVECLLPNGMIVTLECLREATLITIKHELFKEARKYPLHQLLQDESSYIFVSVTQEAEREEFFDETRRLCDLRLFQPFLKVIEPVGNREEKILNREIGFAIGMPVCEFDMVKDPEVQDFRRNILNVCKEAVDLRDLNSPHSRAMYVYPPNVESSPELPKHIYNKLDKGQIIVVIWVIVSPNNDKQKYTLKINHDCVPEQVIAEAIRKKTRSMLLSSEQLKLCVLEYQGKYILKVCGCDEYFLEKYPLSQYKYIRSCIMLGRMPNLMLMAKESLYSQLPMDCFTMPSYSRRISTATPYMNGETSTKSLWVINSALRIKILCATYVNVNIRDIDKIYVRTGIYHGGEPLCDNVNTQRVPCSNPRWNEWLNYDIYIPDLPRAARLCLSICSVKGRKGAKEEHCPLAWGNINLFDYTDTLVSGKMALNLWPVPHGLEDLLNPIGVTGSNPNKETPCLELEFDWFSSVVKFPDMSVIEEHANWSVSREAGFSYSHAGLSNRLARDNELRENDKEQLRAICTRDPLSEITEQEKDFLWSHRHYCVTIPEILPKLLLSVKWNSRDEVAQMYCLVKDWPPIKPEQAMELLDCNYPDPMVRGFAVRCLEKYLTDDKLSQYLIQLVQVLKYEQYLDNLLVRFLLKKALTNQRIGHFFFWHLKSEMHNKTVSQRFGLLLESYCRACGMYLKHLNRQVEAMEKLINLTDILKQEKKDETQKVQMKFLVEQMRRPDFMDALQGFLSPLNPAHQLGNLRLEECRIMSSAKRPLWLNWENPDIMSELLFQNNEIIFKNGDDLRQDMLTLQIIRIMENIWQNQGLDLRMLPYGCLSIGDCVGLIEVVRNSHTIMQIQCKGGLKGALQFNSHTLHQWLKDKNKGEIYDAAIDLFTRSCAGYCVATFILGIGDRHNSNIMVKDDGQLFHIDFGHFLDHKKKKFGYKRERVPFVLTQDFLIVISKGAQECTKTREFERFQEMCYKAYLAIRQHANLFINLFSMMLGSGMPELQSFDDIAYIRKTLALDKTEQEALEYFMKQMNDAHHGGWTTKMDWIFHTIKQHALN
Sequence of Phosphatidylinositol 4-phosphate 3-kinase C2 domain-containing subunit beta (O00750 whole entry, the tested form may be a part, canonical isoform): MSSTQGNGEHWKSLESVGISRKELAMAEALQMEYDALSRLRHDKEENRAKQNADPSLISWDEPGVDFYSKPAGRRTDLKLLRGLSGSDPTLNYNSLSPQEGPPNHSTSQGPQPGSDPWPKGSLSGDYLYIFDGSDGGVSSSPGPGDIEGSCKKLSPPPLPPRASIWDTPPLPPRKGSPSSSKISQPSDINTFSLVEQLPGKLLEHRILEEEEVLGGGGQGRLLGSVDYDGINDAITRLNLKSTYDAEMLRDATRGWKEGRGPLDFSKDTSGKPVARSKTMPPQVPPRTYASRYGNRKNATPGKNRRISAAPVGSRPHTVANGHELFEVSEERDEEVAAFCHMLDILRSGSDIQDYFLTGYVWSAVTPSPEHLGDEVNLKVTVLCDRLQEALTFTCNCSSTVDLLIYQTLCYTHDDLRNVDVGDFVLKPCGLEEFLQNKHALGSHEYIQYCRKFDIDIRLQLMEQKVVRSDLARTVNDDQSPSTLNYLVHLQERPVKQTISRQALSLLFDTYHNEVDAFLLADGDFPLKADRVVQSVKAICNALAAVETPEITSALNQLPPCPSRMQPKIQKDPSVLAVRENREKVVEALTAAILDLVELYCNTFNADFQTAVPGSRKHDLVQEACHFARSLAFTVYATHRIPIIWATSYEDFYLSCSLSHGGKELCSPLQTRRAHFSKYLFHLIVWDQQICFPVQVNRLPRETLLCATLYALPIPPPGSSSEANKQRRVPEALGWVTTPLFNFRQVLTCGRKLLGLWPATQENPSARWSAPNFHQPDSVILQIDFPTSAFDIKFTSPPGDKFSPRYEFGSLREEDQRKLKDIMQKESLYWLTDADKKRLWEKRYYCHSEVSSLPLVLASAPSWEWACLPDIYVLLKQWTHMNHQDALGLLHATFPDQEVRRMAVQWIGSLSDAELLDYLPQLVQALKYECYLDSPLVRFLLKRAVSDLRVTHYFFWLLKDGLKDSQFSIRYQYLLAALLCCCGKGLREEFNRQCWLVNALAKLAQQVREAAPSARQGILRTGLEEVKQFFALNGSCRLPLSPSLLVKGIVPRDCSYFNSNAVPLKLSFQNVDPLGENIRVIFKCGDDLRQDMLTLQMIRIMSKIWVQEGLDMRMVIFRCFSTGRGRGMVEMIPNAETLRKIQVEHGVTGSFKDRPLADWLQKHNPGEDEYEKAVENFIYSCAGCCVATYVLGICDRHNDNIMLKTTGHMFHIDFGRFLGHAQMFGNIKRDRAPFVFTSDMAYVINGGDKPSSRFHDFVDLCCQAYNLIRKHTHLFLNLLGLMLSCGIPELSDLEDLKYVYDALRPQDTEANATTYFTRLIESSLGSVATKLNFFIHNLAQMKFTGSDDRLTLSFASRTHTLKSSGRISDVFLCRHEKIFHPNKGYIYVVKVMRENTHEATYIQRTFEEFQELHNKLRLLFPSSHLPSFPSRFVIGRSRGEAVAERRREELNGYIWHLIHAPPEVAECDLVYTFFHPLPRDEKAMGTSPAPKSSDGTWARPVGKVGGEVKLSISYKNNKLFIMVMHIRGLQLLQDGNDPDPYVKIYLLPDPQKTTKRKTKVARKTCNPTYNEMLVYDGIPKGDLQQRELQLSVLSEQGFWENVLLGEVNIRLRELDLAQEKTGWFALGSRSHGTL
Sequence of Phosphatidylinositol 4,5-bisphosphate 3-kinase catalytic subunit beta isoform (P42338 whole entry, canonical isoform): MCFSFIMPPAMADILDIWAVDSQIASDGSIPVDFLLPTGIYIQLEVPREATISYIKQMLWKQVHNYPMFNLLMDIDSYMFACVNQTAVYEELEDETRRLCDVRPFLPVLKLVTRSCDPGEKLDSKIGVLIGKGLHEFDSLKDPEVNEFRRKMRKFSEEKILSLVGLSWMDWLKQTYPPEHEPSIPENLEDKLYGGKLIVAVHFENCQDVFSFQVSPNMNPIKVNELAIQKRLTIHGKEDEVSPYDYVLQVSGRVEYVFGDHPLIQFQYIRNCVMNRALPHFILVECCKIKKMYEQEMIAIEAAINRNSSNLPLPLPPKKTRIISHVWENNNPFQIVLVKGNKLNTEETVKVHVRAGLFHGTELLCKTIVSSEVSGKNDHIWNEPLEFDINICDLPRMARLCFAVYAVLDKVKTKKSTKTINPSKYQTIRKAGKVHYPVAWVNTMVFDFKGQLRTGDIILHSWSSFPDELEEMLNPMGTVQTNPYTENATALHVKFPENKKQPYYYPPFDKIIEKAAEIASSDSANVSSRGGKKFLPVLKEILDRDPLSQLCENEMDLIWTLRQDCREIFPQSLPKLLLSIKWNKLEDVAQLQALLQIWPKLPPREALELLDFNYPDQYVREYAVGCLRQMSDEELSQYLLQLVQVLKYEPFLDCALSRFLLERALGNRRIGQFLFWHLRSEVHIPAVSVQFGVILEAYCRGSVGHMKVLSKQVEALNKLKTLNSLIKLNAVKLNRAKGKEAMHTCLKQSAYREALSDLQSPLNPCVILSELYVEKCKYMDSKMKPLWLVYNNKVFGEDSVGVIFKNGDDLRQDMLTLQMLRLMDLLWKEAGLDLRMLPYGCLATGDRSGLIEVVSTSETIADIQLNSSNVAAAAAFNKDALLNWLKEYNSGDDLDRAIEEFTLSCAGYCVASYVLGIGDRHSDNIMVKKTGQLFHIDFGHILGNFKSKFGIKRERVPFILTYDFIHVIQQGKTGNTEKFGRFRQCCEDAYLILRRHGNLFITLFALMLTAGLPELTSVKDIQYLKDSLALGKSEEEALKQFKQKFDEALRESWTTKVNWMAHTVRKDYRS
Sequence of Phosphatidylinositol 4,5-bisphosphate 3-kinase catalytic subunit gamma isoform (P48736 whole entry, the tested form may be a part, canonical isoform): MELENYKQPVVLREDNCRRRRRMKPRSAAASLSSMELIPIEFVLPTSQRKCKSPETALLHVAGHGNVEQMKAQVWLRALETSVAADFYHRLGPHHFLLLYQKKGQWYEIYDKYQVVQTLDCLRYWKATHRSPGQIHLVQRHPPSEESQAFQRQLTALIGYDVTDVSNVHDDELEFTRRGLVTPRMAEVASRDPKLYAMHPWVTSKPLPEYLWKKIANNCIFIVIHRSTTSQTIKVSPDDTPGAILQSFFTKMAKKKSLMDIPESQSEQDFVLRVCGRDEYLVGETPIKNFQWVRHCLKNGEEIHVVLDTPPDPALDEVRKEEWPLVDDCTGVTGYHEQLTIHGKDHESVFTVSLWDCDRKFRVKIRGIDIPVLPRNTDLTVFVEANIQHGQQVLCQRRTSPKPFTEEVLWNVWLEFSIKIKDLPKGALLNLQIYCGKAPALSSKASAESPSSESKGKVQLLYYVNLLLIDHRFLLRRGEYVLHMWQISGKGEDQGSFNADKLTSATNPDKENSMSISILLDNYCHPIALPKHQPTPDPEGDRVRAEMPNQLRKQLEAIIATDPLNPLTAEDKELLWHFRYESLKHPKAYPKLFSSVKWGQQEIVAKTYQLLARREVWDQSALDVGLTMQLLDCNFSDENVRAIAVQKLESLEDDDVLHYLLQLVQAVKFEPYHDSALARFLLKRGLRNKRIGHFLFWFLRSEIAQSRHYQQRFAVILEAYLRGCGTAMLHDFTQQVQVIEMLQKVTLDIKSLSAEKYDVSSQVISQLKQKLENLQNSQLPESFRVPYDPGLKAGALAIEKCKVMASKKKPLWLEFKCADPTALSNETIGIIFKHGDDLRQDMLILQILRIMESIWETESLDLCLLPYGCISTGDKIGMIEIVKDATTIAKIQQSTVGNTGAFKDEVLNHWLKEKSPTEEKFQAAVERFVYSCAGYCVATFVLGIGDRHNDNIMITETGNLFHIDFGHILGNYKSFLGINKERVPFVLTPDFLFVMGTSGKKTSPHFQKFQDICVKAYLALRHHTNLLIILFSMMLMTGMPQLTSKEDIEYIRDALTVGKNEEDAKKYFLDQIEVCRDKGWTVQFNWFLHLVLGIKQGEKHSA

Row | IC50 [1] [µM] | IC50 [2] [µM] | SMILES | also measured
1 | 0.28 | – | Cc1nc2ccc(Cl)cn2c1-c1ccn(S(=O)(=O)c2cccc([N+](=O)[O-])c2)n1 | –
2 | 0.0018 | 0.17 | Cc1ccc([N+](=O)[O-])cc1S(=O)(=O)n1ccc(-c2cnc3ccc(Br)cn23)n1 | –
3 | 0.0028 | 0.83 | Cc1ccc([N+](=O)[O-])cc1S(=O)(=O)n1ccc(-c2c(C)nc3ccc(Cl)cn23)n1 | –
4 | > 30 | – | Cc1nc2ccc(Cl)cn2c1-c1ccn(S(=O)(=O)c2ccc([N+](=O)[O-])cc2)n1 | –
5 | 0.0031 | 0.73 | Cc1ccc([N+](=O)[O-])cc1S(=O)(=O)n1ccc(-c2c(C)nc3ccc(Br)cn23)n1 | –
6 | 0.76 | – | Cc1nc2ccc(Cl)cn2c1-c1ccn(S(=O)(=O)c2ccc(F)cc2)n1 | –
7 | 0.67 | 23 | Cc1nc2ccccn2c1-c1ccn(S(=O)(=O)c2ccc(F)cc2)n1 | –
8 | 0.1 | 12 | Cc1ccc([N+](=O)[O-])cc1S(=O)(=O)n1ccc(-c2cnc3ccc(Cl)cn23)c1 | –
9 | 0.02 | 19 | O=[N+]([O-])c1ccc(CO)c([S+]([O-])c2nc(-c3cnc4ccc(Cl)cn34)cs2)c1 (centres undefined) | –
10 | 0.0028 | 0.14 | Cc1ccc([N+](=O)[O-])cc1S(=O)(=O)c1nc(-c2cnc3ccc(Cl)cn23)cs1.Cl | Activity [3]: 37%; IC50 [4]: 0.17 µM; half-life [5]: 2.6 h; IC50 [6]: 0.23 µM; IC50 [7]: 0.1 µM; IC50 [8]: 0.21 µM
11 | 0.031 | 0.27 | Cc1ccc([N+](=O)[O-])cc1[S+]([O-])c1nc(-c2cnc3ccc(Cl)cn23)cs1 (centres undefined) | –
12 | 0.082 | 3.37 | Cc1ccc([N+](=O)[O-])cc1Sc1nc(-c2cnc3ccc(Cl)cn23)cs1 | –
13 | – | 8.4 | O=c1cc(N2CCOCC2)oc2c(-c3ccccc3)cccc12 [LY-294002] | IC50 [7]: 2.1 µM
